Compounds with a hit are over-represented: about 2.3% of the library has one in this group of screens.
TRPC4 PAM = TRPC4 (mouse) allosteric potentiation. Q9QUQ5. HEK293 TRPC4beta/mu-opioid, DAMGO EC20, Fluo-4 Ca2+ flux; active compounds read high. B-score at 10 µM. actives 0.42% (n = 310,000). AID 2227;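 active = B-score of calcium response area above 5 SD of library B-scores, with initial fluorescence ratio within 5 SD of library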;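 also: B-score of integrated fluorescence ratio over time as area under calcium response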
TRPC6 act = mouse TRPC6 channel activation; Q61143; HEK293-TRPC6 membrane potential dye fluorescence; active compounds read high; B-score at 10 µM; actives 0.13% (n = 310,000);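 active = B-score of the integrated fluorescence ratio above library mean plus 3 SD, and starting fluorescence ratio within library mean plus 5 SD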;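 also: higher score means more depolarization so channel activation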
TRPC4 block = blocks the mouse TRPC4 cation channel. HEK293 TRPC4beta/mu-opioid, DAMGO-evoked Fluo4 calcium flux; active compounds read low. B-score at 10 µM. actives 0.39% (n = 300,000). AID 2247. Q9QUQ5;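 active = B-score over 3 SD under the library average, no early fluorescence shift, positive overall ratio signal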
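Material: HEK293 cells with stable TRPC4beta plus mu-opioid receptor expression; probe or stimulus: DAMGO in two steps, submaximal then maximal; technique: Fluo4 calcium fluorescence by kinetic imaging, 5 s 1 Hz baseline; measure: integrated fluorescence ratio relative to baseline, converted to per-well B score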
TRPC6 inhibitor = mouse TRPC6 channel inhibition | AID 2553 | HEK293-TRPC6, membrane potential dye, ACh-evoked depolarization; active compounds read low | B-score at 10 µM | actives 1.1% (n = 310,000);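 active = B-score under library mean minus 3 SD, initial fluorescence not abnormally high, positive integrated signal ratio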;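 also: B-score derived from integrated fluorescence ratio over the kinetic read; more negative B-score means stronger inhibition of depolarization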
TRPC4 agonist = TRPC4 (mouse) channel activation; HEK293 TRPC4beta/mu-opioid, Fluo4 calcium fluorescence; active compounds read high; Q9QUQ5; AID 2237; B-score at 10 µM; actives 0.49% (n = 310,000);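 active = B-score above 5 SD of library B-scores, and initial fluorescence ratio not above library mean plus 5 SD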;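 also: positive B-score marks a calcium rise read as TRPC4 activation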
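Test system: HEK293 cells stably co-expressing mouse TRPC4beta and mu-opioid receptor | Schedule: Fluo4 dye loading 45 min at room temperature, 110 s recording | Measured by: Kinetic Fluo4 calcium fluorescence, 5 s baseline at 1 Hz | Evaluation: B score of integrated ratio | Controls: Buffer (low) and maximal DAMGO (high)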
TRPC4 spec 2 = second check of whether TRPC6 inhibitors also affect mouse TRPC4; shares compounds with TRPC6 inhibitor; HEK293 TRPC4/MOR, membrane potential dye fluorescence; channel activated by saturating DAMGO dose; inhibition, % at 10 µM; actives 42% (n = 920); AID 2776;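 active = compounds whose fluorescence signal differed from control wells by over 3 SD, either direction, in both duplicate plates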
TRPC4 spec = tests whether TRPC6 inhibitors also affect mouse TRPC4. shares compounds with TRPC6 inhibitor. HEK293 TRPC4/mu-opioid, membrane potential fluorescence. activity change, negative = inhibition, % at 10 µM. actives 61% (n = 920). AID 2777;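 active = rise or fall in signal beyond 3 SD of buffer-only wells in both replicate plates, either sign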;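 also: integrated kinetic ratio of fluorescence range over baseline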
HEK293 MPD ctr 2-1 = second counter-screen for TRPC6 inhibitors: parental HEK293 cells | shares compounds with TRPC6 inhibitor | parental HEK293 membrane potential dye fluorescence; maximal acetylcholine challenge after compound addition | signal change vs control, % at 10 µM | actives 31% (n = 920) | AID 2779;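 active = membrane potential signal moving either way by over 3 SD of the maximum-effect control, in both duplicate plates, meaning non-specific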
HEK293 MPD ctr-1 = checks TRPC6 inhibitor effects in parental HEK293 cells. shares compounds with TRPC6 inhibitor. parental HEK293 membrane potential dye fluorescence. membrane potential signal change, % at 10 µM. actives 60% (n = 920);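 active = membrane potential signal shifting up or down by more than 3 SD of buffer-only wells, on both duplicate plates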
HEK293 MPD ctr-2 = counter-screen for TRPC6 modulators: effect in parental HEK293 cells; shares compounds with TRPC6 inhibitor; AID 488924; membrane potential signal change, % at 10 µM; membrane potential dye fluorescence; actives 51% (n = 2,400);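 active = membrane potential signal moves up or down beyond 5 SD from buffer-only wells, on both duplicate plates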
HEK293 MPD ctr 2-2 = second counter-screen for TRPC6 modulators: effect in parental HEK293 cells; actives 14% (n = 2,400); shares compounds with TRPC6 inhibitor; AID 488926; inhibition, % at 10 µM; membrane potential dye fluorescence; after compound, maximal acetylcholine stimulation;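 active = membrane potential signal drops by more than 5 SD from the mean control signal, in both duplicate plates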;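 also: plate controls were acetylcholine ECmax control wells for no effect and buffer only wells for full effect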
TRPC4 ctr mod = selectivity of TRPC6 modulators against mouse TRPC4; shares compounds with TRPC6 inhibitor; HEK293 TRPC4/mu-opioid, membrane potential fluorescence; percent change from control (negative = decrease, positive = increase), % at 10 µM; actives 69% (n = 2,400);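 active = membrane potential signal moved up or down beyond 5 SD of buffer control wells, in both duplicate plates, actives on both sides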;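 also: plate controls were assay buffer wells for no effect and DAMGO maximal-effect wells for full effect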
TRPC4/MOR inh 2 = second check of whether TRPC6 modulators also affect mouse TRPC4. inhibition, % at 10 µM. actives 55% (n = 2,400). shares compounds with TRPC6 inhibitor. AID 488928. HEK293 TRPC4/mu-opioid, membrane potential dye fluorescence; stimulated with maximal-effect DAMGO;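 active = drop in membrane potential signal beyond 5 SD of the control wells in both duplicate plates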;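 also: TRPC4 counter screen for TRPC6 hits run under conditions tuned for TRPC6 not TRPC4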
TRPC6 block conf = confirmation of mouse TRPC6 inhibitors; shares compounds with TRPC6 inhibitor; HEK293-TRPC6, membrane potential dye, ACh-evoked depolarization; inhibition, % at 10 µM; actives 43% (n = 3,300);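 active = fluorescence ratio falls more than 5 SD below the full-stimulation control mean, in both duplicate runs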;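 also: integrated fluorescence ratio of peak minus minimum over baseline after agonist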
TRPC6 act conf = confirmation of mouse TRPC6 activators. shares compounds with TRPC6 inhibitor. HEK293-TRPC6 membrane potential dye fluorescence, FDSS. actives 11% (n = 2,800). activation, % at 10 µM;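 active = ratio signal rise beyond 5 SD above unstimulated control wells' mean, seen in both duplicate runs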;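 also: plate controls were buffer EC0 wells for no effect and acetylcholine ECmax response for full effect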
Active calls of the source: *; i = inactive; nt = not tested or not shown.

SMILES	TRPC4 PAM	TRPC6 act	TRPC4 block	TRPC6 inhibitor	TRPC4 agonist	HEK293 MPD ctr-2	HEK293 MPD ctr 2-2	TRPC4 ctr mod	TRPC4/MOR inh 2	TRPC6 block conf	TRPC6 act conf	others
N=c1c(C(=O)NCc2ccc3c(c2)OCO3)cc2c(=O)n3ccccc3nc2n1CC1CCCO1 (centres undefined)	i	i	i	i	i	nt	nt	nt	nt	nt	nt
COc1ccc(NS(=O)(=O)c2cccc(C(=O)NNC(=O)c3cc(S(N)(=O)=O)ccc3OC)c2)cc1	i	i	i	i	i	nt	nt	nt	nt	nt	nt
c1ccc2c(NCC3CCCO3)nc(N3CCCCC3)nc2c1 (centres undefined)	i	i	i	i	i	nt	nt	nt	nt	nt	nt
CN1CCN(c2nc3c(c(=O)[nH]c(=O)n3C)n2CCCSc2nnnn2-c2ccccc2)CC1	i	i	i	-6.5*	i	-212%*	i	-28%*	i	i	i
CCC(C(=O)OCC(=O)NC(=O)c1ccccc1OC)c1ccccc1 (centres undefined)	i	i	i	i	i	nt	nt	nt	nt	nt	nt
Cc1ccccc1C(=O)N/N=C/c1ccc([N+](=O)[O-])s1	i	12*	i	-6.1*	i	i	i	13%*	i	i	i
Cc1cc(NC(=O)C(C)SCC(=O)Nc2ccccc2C(C)(C)C)no1 (centres undefined)	i	i	i	i	i	nt	nt	nt	nt	nt	nt
CCOC(=O)N1CCC(N2Cc3cccc(C(=O)N4CCN(c5cccc(Cl)c5)CC4)c3C2=O)CC1	i	i	i	-6.3*	i	100%*	i	22%*	i	42%*	nt
CC(C)c1ccc(S(=O)(=O)/N=C2\C=C(NS(=O)(=O)c3ccccc3)C(=O)c3ccccc32)cc1	i	i	-13*	-5.3*	i	-170%*	64%*	-30%*	80%*	68%*	i
CCc1ccc(-c2cc(C)no2)cc1S(=O)(=O)N1CCN(C(=O)c2ccco2)CC1	i	i	i	i	i	nt	nt	nt	nt	nt	nt
Cc1ccc(NC(=O)CCc2nnc3ccc(N4CCC5(CC4)OCCO5)nn23)cc1F	i	i	i	i	i	nt	nt	nt	nt	nt	nt
CC12CCC(=O)N1C(C(=O)Nc1cc(C(F)(F)F)ccc1N1CCOCC1)CS2 (centres undefined)	i	i	i	-5.5*	i	i	i	i	i	i	i
Cc1cc(=O)oc2c(C)c(OCC(=O)NC3CCN(Cc4ccccc4)CC3)ccc12	i	i	i	i	i	nt	nt	nt	nt	nt	nt
C[n+]1ccc(/C=N/Nc2nc(Cl)c(C#N)c(Cl)c2Cl)cc1	i	i	i	-7.6*	i	nt	nt	nt	nt	62%*	i	TRPC4 spec 2=66%*;TRPC4 spec=i;HEK293 MPD ctr 2-1=-108%*;HEK293 MPD ctr-1=i
Nc1nc(N2CCN(c3ccccn3)CC2)nc2ccccc12	i	i	i	-6.9*	i	nt	nt	nt	nt	62%*	i	TRPC4 spec 2=49%*;TRPC4 spec=-19%*;HEK293 MPD ctr 2-1=i;HEK293 MPD ctr-1=-232%*
COc1ccc(-c2cn(-c3ccc(Br)cc3)c3[n+]2CCS3)cc1	i	i	i	-5.9*	i	i	i	i	i	i	i
CC1CCc2nc3sc4c(c3c(N)c2C1)CCCC4 (centres undefined)	i	i	i	i	i	nt	nt	nt	nt	nt	nt
CC(=O)c1ccc(OCCCC(=O)NCCc2ccccc2)cc1	i	i	i	i	i	nt	nt	nt	nt	nt	nt
O=S(=O)(NC1CCSc2ccccc21)c1ccc(Cl)nc1 (centres undefined)	i	i	i	-6.2*	i	i	i	i	i	i	i
CCOc1ccccc1C1c2[nH]c3ccccc3c2C[C@H]2C(=O)N(C3CC3)CC(=O)N12 (some centres undefined)	i	i	i	i	i	nt	nt	nt	nt	nt	nt
O=C1c2cccc3c(Nc4ccccc4Cl)c([N+](=O)[O-])cc(c23)C(=O)N1CCO	i	i	i	-10*	i	-100%*	i	-26%*	81%*	47%*	i
C[C@H](NC(=O)C1CCN(S(=O)(=O)c2ccccc2)CC1)C(=O)NCc1ccco1	i	i	i	i	i	nt	nt	nt	nt	nt	nt
CCOC(=O)c1cnc2c(ccc3ccccc32)c1NCCCN(C)C	i	i	i	-6.4*	i	i	70%*	i	56%*	48%*	i
O=[N+]([O-])c1cccc2c(N3CCCC3)ccnc12	i	i	i	-8.9*	i	-360%*	95%*	-44%*	56%*	70%*	i
CCN(CC)CCN1C(=O)c2cccc3cc(N)cc(c23)C1=O	i	i	i	-5.5*	i	531%*	i	-32%*	61%*	48%*	i
N=c1c(C(=O)NC2CCCC2)cc2c(=O)n3ccccc3nc2n1C1CCCCC1	i	i	i	-6.5*	i	-188%*	i	-30%*	50%*	44%*	i
COc1ccccc1N1CCN(C/C=C/c2ccc(N(C)C)cc2)CC1	i	i	i	-7.5*	i	nt	nt	nt	nt	i	i	TRPC4 spec 2=68%*;TRPC4 spec=-10%*;HEK293 MPD ctr 2-1=i;HEK293 MPD ctr-1=-247%*
COc1ccccc1C1NC(=O)c2ccccc2O1 (centres undefined)	i	i	i	i	i	nt	nt	nt	nt	nt	nt
COCCN(C(=O)Cn1nnc2ccccc21)C(C(=O)NC1CCCC1)c1cccc(OC)c1OC (centres undefined)	i	i	i	i	i	nt	nt	nt	nt	nt	nt
NC(=O)CC(NC(=O)Cc1ccc(Cl)cc1)c1ccc(NCCN2CCOCC2)c([N+](=O)[O-])c1 (centres undefined)	i	i	i	i	i	nt	nt	nt	nt	nt	nt

Compound activity from PubChem.
